From ChEMBL document CHEMBL5154815, “A Series of Substituted Bis-Aminotriazines Are Activators of the Natriuretic Peptide Receptor C” (J Med Chem, 2022)

Assays:
[1] = molecular target: T1, Atrial natriuretic peptide receptor 3 (Homo sapiens, UniProt P17342); assay: Binding affinity to CM5 sensor chip immobilized human NPR-C (27 to 541 residues) assessed as dissociation constant by surface plasmon resonance analysis
T1 sequence (P17342 whole entry): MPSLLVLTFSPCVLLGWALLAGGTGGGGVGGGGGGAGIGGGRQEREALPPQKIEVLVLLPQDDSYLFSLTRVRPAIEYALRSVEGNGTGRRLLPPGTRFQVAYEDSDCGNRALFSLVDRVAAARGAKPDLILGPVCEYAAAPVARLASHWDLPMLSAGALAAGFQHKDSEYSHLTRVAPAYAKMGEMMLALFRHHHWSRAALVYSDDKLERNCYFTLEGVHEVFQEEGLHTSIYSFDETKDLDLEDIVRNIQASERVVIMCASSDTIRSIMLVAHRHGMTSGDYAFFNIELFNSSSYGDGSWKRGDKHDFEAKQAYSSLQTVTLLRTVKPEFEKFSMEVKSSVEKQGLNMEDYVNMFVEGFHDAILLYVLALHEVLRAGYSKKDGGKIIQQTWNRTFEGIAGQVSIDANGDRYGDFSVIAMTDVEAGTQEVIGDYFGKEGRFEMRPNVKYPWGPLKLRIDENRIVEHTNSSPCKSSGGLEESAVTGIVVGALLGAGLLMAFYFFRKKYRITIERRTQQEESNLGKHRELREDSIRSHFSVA

[2] = molecular target: T1, Atrial natriuretic peptide receptor 3; assay: Displacement of Flu-P19 probe from human NPR-C (27 to 541 residues) by fluorescence polarization analysis
Procedure, shortened: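 Competition fluorescence polarization used NPR-C extracellular domain protein (20 nM final) and Flu-P19 probe (150 pM final) in PBS-P with 1% DMSO. Ligand ranged 600–0.274 μM, and samples were assembled on ice. Read-out was at ex 485/em 520 nm, normalized to buffer+probe and protein+probe controls and blanked with buffer alone. EC50 came from curve fitting.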

[3] = molecular target: T2, Atrial natriuretic peptide receptor 3 (Rattus norvegicus, UniProt P41740); assay: Agonist activity at NPRC in rat aorta assessed as vasorelaxation by Organ bath assay; format: tissue-based
T2 sequence (P41740 whole entry): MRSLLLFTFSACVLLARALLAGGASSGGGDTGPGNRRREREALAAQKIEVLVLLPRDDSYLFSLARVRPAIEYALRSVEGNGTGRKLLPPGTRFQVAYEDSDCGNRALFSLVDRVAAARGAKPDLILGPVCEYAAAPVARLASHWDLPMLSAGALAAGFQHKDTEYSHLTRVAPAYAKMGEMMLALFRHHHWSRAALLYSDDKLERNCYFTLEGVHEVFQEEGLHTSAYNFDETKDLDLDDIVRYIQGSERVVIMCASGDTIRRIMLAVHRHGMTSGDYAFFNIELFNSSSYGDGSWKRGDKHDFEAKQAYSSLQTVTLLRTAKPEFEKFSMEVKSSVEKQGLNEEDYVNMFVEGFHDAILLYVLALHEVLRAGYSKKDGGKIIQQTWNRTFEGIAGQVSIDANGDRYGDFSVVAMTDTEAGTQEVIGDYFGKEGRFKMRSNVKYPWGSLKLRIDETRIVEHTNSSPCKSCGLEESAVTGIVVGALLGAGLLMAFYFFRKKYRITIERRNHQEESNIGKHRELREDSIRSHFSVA

[4] = molecular target: T3, Atrial natriuretic peptide receptor 3 (Homo sapiens) (UniProt P17342); assay: Agonist activity at NPRC in human Hela cells assessed as decrease in forskolin-induced cAMP level at 100 uM relative to control; format: cell-based; parameters: scale not given: the % may be the effect or the level left
T3 sequence (whole entry): T1 sequence (P17342 whole entry)

[5] = molecular target: T2, Atrial natriuretic peptide receptor 3; assay: Agonist activity at NPRC in rat small mesenteric arteries assessed as vasorelaxation by Organ bath assay; format: tissue-based, Artery
[6] = molecular target: T3, Atrial natriuretic peptide receptor 3 (Homo sapiens); assay: Binding affinity to CM5 sensor chip immobilized human NPR-C (27 to 541 residues) assessed as maximum response by surface plasmon resonance analysis relative to control
Procedure, shortened: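 SPR on CM5-immobilized NPR-C (27–541) in PBS-P with 1% DMSO, double-referenced. Observed Rmax was expressed as a percentage of theoretical Rmax. Theoretical Rmax was calculated from immobilized protein response, analyte and ligand molecular weights, and binding stoichiometry.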

| Structure (SMILES) | Kd [1] [µM] | also measured |
| --- | --- | --- |
| CC(=O)Nc1ccc(Nc2ncnc(N[C@@H](CC(C)C)C(=O)OC(C)C)n2)cc1 | 84.4 | – |
| CC(=O)Nc1ccc(Nc2ncnc(N[C@H](C(=O)OC(C)(C)C)C3CCCCC3)n2)cc1 | 28 | EC50 [2]: 327 µM; EC50 [3]: 6.24 µM |
| CC(=O)Nc1ccc(Nc2ncnc(N[C@@H](Cc3ccc(F)cc3)C(=O)OC(C)(C)C)n2)cc1 | 23.7 | EC50 [3]: 4.43 µM |
| CC(=O)Nc1ccc(Nc2ncnc(N[C@@H](Cc3ccccc3)C(=O)OC(C)(C)C)n2)cc1 | 31.3 | EC50 [2]: 32 µM; Activity [4]: 9.16% |
| CCCCS(=O)(=O)Nc1ccc(Nc2ncnc(N[C@@H](CC(C)C)C(=O)OC(C)(C)C)n2)cc1 | 45.1 | – |
| CC(C)C[C@H](Nc1nc(Cl)nc(Nc2ccc(NS(=O)(=O)c3ccccc3)cc2)n1)C(=O)OC(C)(C)C | 99 | – |
| CC(=O)Nc1ccc(Nc2ncnc(N[C@H](C(=O)OC(C)(C)C)C(C)(C)C)n2)cc1 | 201 | – |
| CC(=O)Nc1ccc(Nc2ncnc(N[C@H](C(=O)OC(C)(C)C)C(C)C)n2)cc1 | 79 | – |
| CC(=O)Nc1ccc(Nc2ncnc(N[C@@H](CC(C)C)C(=O)OC3CCCC3)n2)cc1 | 25 | – |
| CC(=O)Nc1ccc(Nc2ncnc(N[C@@H](CCc3ccccc3)C(=O)OC(C)(C)C)n2)cc1 | 23.8 | EC50 [3]: 3.76 µM |
| CC(=O)Nc1ccc(Nc2ncnc(N[C@@H](C)C(=O)OC(C)(C)C)n2)cc1 | – | EC50 [5]: 3.45 µM; Rmax [6]: < 20%; EC50 [3]: 78.1 µM |
| CCCCS(=O)(=O)Nc1ccc(Nc2nc(Cl)nc(N[C@@H](CC(C)C)C(=O)OC(C)(C)C)n2)cc1 | 25.7 | – |
| CC(=O)Nc1ccc(Nc2ncnc(N[C@@H](CC(C)C)C(=O)OC(C)(C)C)n2)cc1 | 30.8 | Activity [4]: 20.6% |
| CC(=O)Nc1ccc(Nc2ncnc(N[C@@H](Cc3ccc(O)cc3)C(=O)OC(C)(C)C)n2)cc1 | – | Rmax [6]: < 20% |
| CC(=O)Nc1ccc(Nc2ncnc(NC(C)(C)C(=O)OC(C)(C)C)n2)cc1 | – | Rmax [6]: < 20% |
| CC(=O)Nc1ccc(Nc2nc(Cl)nc(N[C@@H](CC(C)C)C(=O)OC(C)(C)C)n2)cc1 | 36.9 | – |
| CC(=O)Nc1ccc(Nc2ncnc(N[C@@H](Cc3ccccc3)C(=O)O)n2)cc1 | – | EC50 [2]: 60 µM |
| CC(=O)Nc1ccc(Nc2ncnc(N[C@H](CC(C)C)C(=O)OC(C)(C)C)n2)cc1 | – | Rmax [6]: < 20% |
| CC(=O)Nc1ccc(Nc2ncnc(N[C@H](COC(C)(C)C)CC(C)C)n2)cc1 | 42.2 | – |
| CC(=O)Nc1ccc(Nc2ncnc(NCC(=O)OC(C)(C)C)n2)cc1 | 832 | – |
